From ChEMBL document CHEMBL1124821, “Design of an antithrombotic-antihypertensive agent (Wy 27569). Synthesis and evaluation of a series of 2-heteroaryl-substituted dihydropyridines” (J Med Chem, 1990)
Several values for one entry are separate records, joined by “and”; a condition that tells them apart may be missing. Identical values can stand only once.

Key:
Rattus norvegicus [1] = assay: Reduction in blood pressure of rats, 2 hr after 0.03 mmol/kg p.o. administration; format: functional
Summary of the method: (§1)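 Female SHR (250–300 g) kept in 37 °C constant-temperature housing; systolic pressure measured by tail-cuff with a pneumatic pulse transducer. Rats below 155 mmHg discarded. Groups of four given a single oral dose in 0.5% (hydroxypropyl)methylcellulose–0.9% saline (10 mL/kg) or vehicle alone; pressure recorded before dosing and at 2, 6 and 24 h. Analysed by analysis of variance.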

Rattus norvegicus [2] = assay: The compound was tested for reducing blood pressure in rats after 6 hours of 0.03 mmol/kg oral administration.; format: functional; summary of the method: as §1
Rattus norvegicus [3] = assay: The compound was tested for reducing blood pressure in rats after 6 hours of 0.003 mmol/kg oral administration.; format: functional; summary of the method: as §1
Rattus norvegicus [4] = assay: The compound was tested for reducing blood pressure in rats after 2 hours of 0.003 mmol/kg oral administration.; format: functional; summary of the method: as §1
[5] = molecular target: Thromboxane-A synthase (Oryctolagus cuniculus); assay: Inhibition of Thromboxane A2 synthase in rabbit platelets in vitro
Homo sapiens [6] = organism: Homo sapiens; assay: The compound was tested for effects of compound on 6-KPGF1alpha production at molar concentration of 10e-3 in human platelet rich plasma; format: functional
Homo sapiens [7] = organism: Homo sapiens; assay: The compound was tested for effects of compound on 6-KPGF1alpha production at molar concentration of 10e-4 in human platelet rich plasma; format: functional
Homo sapiens [8] = organism: Homo sapiens; assay: The compound was tested for effects of compound on 6-KPGF1alpha production at molar concentration of 10e-5 in human platelet rich plasma; format: functional
Homo sapiens [9] = organism: Homo sapiens; assay: The compound was tested for effects of compound on 6-KPGF1alpha production at molar concentration of 10e-6 in human platelet rich plasma; format: functional
Homo sapiens [10] = organism: Homo sapiens; assay: The compound was tested for effects of compound on 6-KPGF1alpha production at molar concentration of 10e-7 in human platelet rich plasma; format: functional
Homo sapiens [11] = organism: Homo sapiens; assay: The compound was tested for effects of compound on TXB2 production at different molar concentration of 10e-3 in human platelet rich plasma; format: functional
Homo sapiens [12] = organism: Homo sapiens; assay: The compound was tested for effects of compound on TXB2 production at different molar concentration of 10e-4 in human platelet rich plasma; format: functional
Homo sapiens [13] = organism: Homo sapiens; assay: The compound was tested for effects of compound on TXB2 production at molar concentration of 10e-5 in human platelet rich plasma; format: functional
Homo sapiens [14] = organism: Homo sapiens; assay: The compound was tested for effects of compound on TXB2 production at molar concentration of 10e-6 in human platelet rich plasma; format: functional
Homo sapiens [15] = organism: Homo sapiens; assay: The compound was tested for effects of compound on TXB2 production at molar concentration of 10e-7 in human platelet rich plasma; format: functional
Rattus norvegicus [16] = assay: The compound was tested for reducing blood pressure in rats after 2 hours of 0.03 mmol/kg oral administration; format: functional; summary of the method: as §1
Rattus norvegicus [17] = assay: The compound was tested for reducing blood pressure in rats after 6 hours of 0.03 mmol/kg oral administration; format: functional; summary of the method: as §1
Rattus norvegicus [18] = assay: The compound was tested for reducing blood pressure in rats after 2 hours of 0.003 mmol/kg oral administration; format: functional; summary of the method: as §1
Rattus norvegicus [19] = assay: The compound was tested for plasma levels of 6-KPGF1alpha in rats after 2 hr following dose 0.3(mg/kg) in oral administration; format: functional, organism-based
Summary of the method: (§2)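 Female normotensive rats killed by CO₂ asphyxiation 2 h after oral dosing with compound or vehicle (n = 10–13 per group). Blood taken from the posterior vena cava with 1% EDTA, centrifuged at once (10000g, 10 min), and plasma stored at –30 °C. TXB₂ and 6-KPGF1α measured by radioimmunoassay, in pg/mL, mean ± SEM. p < 0.05 versus controls taken as significant.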

Rattus norvegicus [20] = assay: The compound was tested for plasma levels of 6-KPGF1alpha in rats after 2 hr following dose 10(mg/kg) in oral administration.; format: functional, organism-based; summary of the method: as §2
Rattus norvegicus [21] = assay: The compound was tested for plasma levels of TXB2 in rats after 2 hr following dose 0.3(mg/kg) in oral administration; format: functional, organism-based; summary of the method: as §2
Rattus norvegicus [22] = assay: The compound was tested for plasma levels of TXB2 in rats after 2 hr following dose 1(mg/kg) in oral administration; format: functional, organism-based; summary of the method: as §2
Rattus norvegicus [23] = assay: The compound was tested for plasma levels of TXB2 in rats after 2 hr following dose 10(mg/kg) in oral administration; format: functional, organism-based; summary of the method: as §2
Rattus norvegicus [24] = assay: The compound was tested for plasma levels of TXB2 in rats after 2 hr following dose 3(mg/kg) in oral administration (P<0.05); format: functional, organism-based; summary of the method: as §2
Rattus norvegicus [25] = assay: The compound was tested for plasma levels of 6-KPGF1alpha in rats after 2 hr following dose 3(mg/kg) in oral administration; format: functional, organism-based; summary of the method: as §2
Homo sapiens [26] = organism: Homo sapiens; assay: The compound was tested for effects of compound on TXB2 production at molar concentration of 10e-3 in human platelet rich plasma; format: functional
Homo sapiens [27] = organism: Homo sapiens; assay: The compound was tested for effects of compound on TXB2 production at molar concentration of 10e-4 in human platelet rich plasma; format: functional
Rattus norvegicus [28] = assay: The compound was tested for plasma levels of TXB2 in rats after 2 hr following dose 10(mg/kg) in oral administration.; format: functional, organism-based; summary of the method: as §2
Rattus norvegicus [29] = assay: The compound was tested for plasma levels of TXB2 in rats after 2 hr following dose 3(mg/kg) in oral administration.; format: functional, organism-based; summary of the method: as §2
Rattus norvegicus [30] = assay: The compound was tested for plasma levels of TXB2 in rats after 2 hr following dose 3(mg/kg) in oral administration. (p<0.05); format: functional, organism-based; summary of the method: as §2

CCO/C(O)=C1\C(Cn2ccnc2)=NC(C)=C(C(=O)OC(C)C)C1c1cccc([N+](=O)[O-])c1.Cl (stereo unspecified)
Decrease in blood pressure (Rattus norvegicus [1]): 21%
Decrease in blood pressure (Rattus norvegicus [2]): 19%

CCO/C(O)=C1\C(Cn2ccnc2)=NC(C)=C(C(=O)OC)C1c1cccc(Cl)c1Cl (stereo unspecified)
Decrease in blood pressure (Rattus norvegicus [1]): 54%
Decrease in blood pressure (Rattus norvegicus [3]): 20%
Decrease in blood pressure (Rattus norvegicus [2]): 49%
Decrease in blood pressure (Rattus norvegicus [4]): 40%

CCO/C(O)=C1\C(C)=NC(Cn2ccnc2)=C(C(=O)OC)C1c1ccccc1OC(F)F (stereo unspecified)
Decrease in blood pressure (Rattus norvegicus [1]): 48%
Decrease in blood pressure (Rattus norvegicus [2]): 31%
IC50 [5]: 25 µM

CCO/C(O)=C1\C(Cn2ccnc2)=NC(C)=C(C(=O)OC)C1c1cccc([N+](=O)[O-])c1.Cl (stereo unspecified)
Production (Homo sapiens [6]): 460%
Production (Homo sapiens [7]): 431%
Production (Homo sapiens [8]): 119%
Production (Homo sapiens [9]): 112%
Production (Homo sapiens [10]): 100%
Production (Homo sapiens [11]): 0%
Production (Homo sapiens [12]): 10%
Production (Homo sapiens [13]): 43%
Production (Homo sapiens [14]): 67%
Production (Homo sapiens [15]): 92%
Decrease in blood pressure (Rattus norvegicus [16]): 51%
Decrease in blood pressure (Rattus norvegicus [17]): 38% and 28%
Decrease in blood pressure (Rattus norvegicus [18]): 34%
Plasma level (Rattus norvegicus [19]): 22 pg/mL
Plasma level (Rattus norvegicus [20]): 94 pg/mL
Plasma level (Rattus norvegicus [21]): 484 pg/mL
Plasma level (Rattus norvegicus [22]): 402 pg/mL
Plasma level (Rattus norvegicus [23]): 280 pg/mL
Plasma level (Rattus norvegicus [24]): 330 pg/mL
Plasma level (Rattus norvegicus [25]): 68 pg/mL

CCO/C(O)=C1\C(COCCn2ccnc2)=NC(C)=C(C(=O)OC)C1c1cccc([N+](=O)[O-])c1.Cl (stereo unspecified)
Decrease in blood pressure (Rattus norvegicus [1]): 56%
Decrease in blood pressure (Rattus norvegicus [17]): 42%

CCO/C(O)=C1\C(Cn2ccnc2)=NC(C)=C(C(=O)OC)C1c1ccccc1OC(F)F (stereo unspecified)
Decrease in blood pressure (Rattus norvegicus [1]): 55% and 48%

O=C(O)c1ccc(OCCn2ccnc2)cc1 [DAZOXIBEN]
Production (Homo sapiens [6]): 345%
Production (Homo sapiens [7]): 460%
Production (Homo sapiens [8]): 603%
Production (Homo sapiens [9]): 463%
Production (Homo sapiens [10]): 115%
Production (Homo sapiens [26]): 2%
Production (Homo sapiens [27]): 5%
Production (Homo sapiens [13]): 21%
Production (Homo sapiens [14]): 69%
Production (Homo sapiens [15]): 97.5%
Plasma level (Rattus norvegicus [28]): 270 pg/mL and 202 pg/mL
Plasma level (Rattus norvegicus [29]): 384 pg/mL
Plasma level (Rattus norvegicus [30]): 384 pg/mL

CCO/C(O)=C1\C(C)=NC(Cn2ccnc2)=C(C(=O)OC)C1c1cccc([N+](=O)[O-])c1 (stereo unspecified)
IC50 [5]: 2.2 µM

CCO/C(O)=C1\C(COCc2cccnc2)=NC(C)=C(C(=O)OC)C1c1cccc([N+](=O)[O-])c1.Cl (stereo unspecified)
Decrease in blood pressure (Rattus norvegicus [1]): 18%

CCO/C(O)=C1\C(Cn2ccnc2)=NC(C)=C(C(=O)OC)C1c1ccccc1Cl (stereo unspecified)
Decrease in blood pressure (Rattus norvegicus [1]): 31%
Decrease in blood pressure (Rattus norvegicus [2]): 15%
IC50 [5]: 0.5 µM

CCOC(=O)C1=C(COc2cccnc2)NC(C)=C(C(=O)OC)C1c1cccc([N+](=O)[O-])c1.Cl (stereo unspecified)
Decrease in blood pressure (Rattus norvegicus [1]): 40%
